One series addresses PDE8A1 (480–820) (Homo sapiens, UniProt O60658). Briefly: PDE8A inhibition, 3H-cAMP radiometric enzyme assay. It counts as biochemical. The method in brief:
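Recombinant PDE8A1 (480–820) was expressed in E. coli BL21 (DE3), denatured in guanidine, refolded, and purified on Ni-NTA, hydroxyapatite, Q-Sepharose and gel filtration. ³H-cAMP (~20,000 cpm/assay) was reacted in Tris-HCl 20 mmol/L pH 7.5, MnCl₂ 10 mmol/L and DTT 1 mmol/L at 25 °C for 15 min. Reactions were stopped with ZnSO₄ then Ba(OH)₂, and supernatant ³H-cAMP was scintillation-counted. IC50 came from nonlinear regression over ≥8 concentrations, with each test run ≥3 times.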

The nature of series [1]: Metabolic stability in rat liver microsomes. It is filed as in vitro ADME.

Here are results for 13 compounds from PMC9293670 (Acta Pharmaceutica Sinica. B, 2022).

Sequence of PDE8A1 (480–820) (O60658 480-820): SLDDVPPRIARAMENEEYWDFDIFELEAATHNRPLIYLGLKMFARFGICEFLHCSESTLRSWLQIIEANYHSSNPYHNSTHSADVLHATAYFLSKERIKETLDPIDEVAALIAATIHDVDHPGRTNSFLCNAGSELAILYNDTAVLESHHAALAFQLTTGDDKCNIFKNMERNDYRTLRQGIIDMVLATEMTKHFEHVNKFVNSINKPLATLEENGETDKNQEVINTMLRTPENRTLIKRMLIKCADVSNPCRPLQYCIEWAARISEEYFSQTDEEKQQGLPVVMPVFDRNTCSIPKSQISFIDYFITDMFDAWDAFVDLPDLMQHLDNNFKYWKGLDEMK

As usually defined, the IC50 is the concentration at which inhibition is half-maximal. Regarding `Nc1nc(Cl)nc2c1ncn2Cc1cc(F)cc(OCC(F)F)c1` [Compound 11], on PDE8A1 (480–820), the midpoint of inhibition, the IC50, lay at 51 ± 3 nM.

Take `Nc1nc(Cl)nc2c1ncn2Cc1cc(O)cc(OCC(F)F)c1` [Compound 12]: the midpoint of inhibition on PDE8A1 (480–820), the IC50, lay at 193 ± 17 nM.

Compound `COc1cc(Cn2cnc3c(N)nc(Cl)nc32)cc(OCC(F)F)c1` [Compound 13] yielded an IC50 against PDE8A1 (480–820) of 591 ± 11 nM.

Take `CCOc1cc(Cn2cnc3c(N)nc(Cl)nc32)cc(OCC(F)F)c1` [Compound 14]: the IC50 at PDE8A1 (480–820) worked out at 593 ± 69 nM.

A word on the half-life: it is the time needed for the level to fall by half in the phase considered. A low value points to rapid decline. In series [1], `CC(C)c1cc(Cn2cnc3c(N)nc(Cl)nc32)cc(OCC(F)F)c1` [Compound 16] returned a half-life of 6 min. In addition, on PDE8A1 (480–820), it took 4.6 ± 0.6 nM to reach half-maximal inhibition (IC50).

In turn, `CC(C)Oc1cc(Cn2cnc3c(N)nc(Cl)nc32)cc(OCC(F)F)c1` [Compound 17] had a half-life in series [1] of 16 min. 5 ± 0.3 nM corresponded to half-maximal inhibition against PDE8A1 (480–820) (IC50).

As to `Nc1nc(Cl)nc2c1ncn2Cc1cc(OCC(F)F)cc(OC2CCC2)c1` [Compound 18], the half-maximal inhibitory concentration (IC50) against PDE8A1 (480–820) is 20 ± 2 nM.

As for `Nc1nc(Cl)nc2c1ncn2Cc1cc(OCC(F)F)cc(OCC2CC2)c1` [Compound 19], at PDE8A1 (480–820), the IC50 came to 40 ± 1 nM.

As to `COCCOc1cc(Cn2cnc3c(N)nc(Cl)nc32)cc(OCC(F)F)c1` [Compound 20], inhibition on PDE8A1 (480–820) was half-maximal at 52 ± 5 nM (IC50).

`Nc1nc(Cl)nc2c1ncn2Cc1cc(OCc2ccccc2)cc(OCC(F)F)c1` [Compound 21] displayed an IC50 on PDE8A1 (480–820) of 597 ± 61 nM.

For the compound `Nc1nc(Cl)nc2c1ncn2Cc1cc(OCC(F)F)cc(-c2ccncc2)c1` [Compound 22], in series [1], the half-life came out at 8 min. Besides, at PDE8A1 (480–820), the midpoint of inhibition, the IC50, lay at 3.1 ± 0.2 nM.

`Nc1nc(Cl)nc2c1ncn2Cc1cc(OCC(F)F)cc(-c2cccnc2)c1` [Compound 23]: the half-life in series [1] turned out to be 39 min. At PDE8A1 (480–820), this compound gave an IC50 of 4.8 ± 0.3 nM.

For `Nc1nc(Cl)nc2c1ncn2Cc1cc(OCC(F)F)cc(-c2ccco2)c1` [Compound 25], the IC50 against PDE8A1 (480–820) is 13 ± 2 nM.
